Experimental findings from ChEMBL document CHEMBL4017523, “Computer-Aided Identification and Lead Optimization of Dual Murine Double Minute 2 and 4 Binders: Structure-Activity Relationship Studies and Pharmacological Activity” (J Med Chem, 2017) are described below.

The source made the active and inactive calls. The calls are words filed in the database; no cut-off is given here. Bounds are passed on as bounds.

Experiment [1] concerns SH-SY5Y. As to the kind of experiment: Antiproliferative activity against human SH-SY5Y cells after 24 hrs by MTS assay.
Experiment [2] concerns SH-SY5Y. As to the kind of experiment: Antiproliferative activity against human SH-SY5Y cells at 1 nM to 100 uM after 72 hrs by neutral red dye-based assay. The class given is functional, cell-based. The method in brief:
(§1)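 Cells exposed to DMSO control or test agent at 1 nM to 100 μM for 72 h. Drug medium replaced, then 0.33% neutral red solution added at 10% of medium volume for 2 h at 37 °C. After PBS rinse, dye extracted with 1% glacial acetic acid/50% ethanol in PBS with 10 min shaking. Absorbance read at 540 nm.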

Experiment [3] has as its system U-87 MG. As to the kind of experiment: Antiproliferative activity against human U87MG cells at 1 nM to 100 uM after 72 hrs by neutral red dye-based assay. Type of experiment: functional, cell-based. As to conditions: U-87MG ATCC. The gist of the method: as §1
The test system of experiment [4] is U-87 MG. Kind of experiment: Antiproliferative activity against human U87MG derived cancer stem cells after 7 days by MTS assay. The class given is functional, cell-based. As to conditions: U-87MG ATCC. The gist of the method: (§2)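 Cancer stem cells isolated by culturing 2.5 × 10^6 tumor cells without serum in NSC medium for 7 days. Treated with test agent (100 nM–10 μM) for 7 days, drug-containing medium renewed every 3 days. Proliferation measured by MTS and expressed as percent of control (mean ± SEM, N = 3).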
(In general: Tetrazolium assays rely on reduction of a dye to a coloured formazan, in cell work by metabolically active cells.)

The test system of experiment [5] is SH-SY5Y. Kind of experiment: Antiproliferative activity against human SH-SY5Y derived cancer stem cells after 7 days by MTS assay. The class given is functional, cell-based. The gist of the method: as §2
In experiment [6] the test system is SH-SY5Y. Kind of experiment: cells. As to conditions: Homo sapiens, 24 h, read-out: Activity.
Experiment [7] has as its system U-87 MG. As to the kind of experiment: Antiproliferative activity against human U87MG cells at 1 uM after 24 hrs by MTS assay. Type of experiment: functional, cell-based. As to conditions: U-87MG ATCC. The gist of the method:
(§3)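 Cells treated for 24 h, either alone or combined with reference MDM2 inhibitor (1 μM) and/or MDM4 inhibitor (1 μM). Drug medium then swapped for fresh medium and growth continued before MTS read-out. Data given as percent of untreated control set to 100% (mean ± SEM, N = 3).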

Experiment [8] concerns the target T1, Protein Mdm4 (Homo sapiens) (UniProt O15151).
T1 sequence (whole entry): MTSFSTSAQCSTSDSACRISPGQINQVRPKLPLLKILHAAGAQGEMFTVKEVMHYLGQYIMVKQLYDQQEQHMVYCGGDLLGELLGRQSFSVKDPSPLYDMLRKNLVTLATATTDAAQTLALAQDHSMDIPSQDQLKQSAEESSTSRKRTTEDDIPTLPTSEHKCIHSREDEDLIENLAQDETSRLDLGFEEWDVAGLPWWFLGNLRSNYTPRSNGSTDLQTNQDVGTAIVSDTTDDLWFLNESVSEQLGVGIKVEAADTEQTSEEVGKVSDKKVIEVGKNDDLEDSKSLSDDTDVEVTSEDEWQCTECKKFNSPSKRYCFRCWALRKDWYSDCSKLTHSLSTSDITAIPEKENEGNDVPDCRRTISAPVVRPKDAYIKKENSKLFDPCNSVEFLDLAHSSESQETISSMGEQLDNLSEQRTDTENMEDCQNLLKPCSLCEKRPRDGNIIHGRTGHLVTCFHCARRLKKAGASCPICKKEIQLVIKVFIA
Kind of experiment: Inhibition of MDM4 in human SH-SY5Y cells assessed as increase in MDM2 mRNA levels at 1 uM after 24 hrs by RT-qPCR analysis. Type of experiment: cell-based. The method in brief: (§4)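 Cells incubated 24 h with agents at 1 μM, alone or combined with MDM2 inhibitor. RNA extracted and MDM2, PUMA and p21 transcripts quantified by real-time RT-PCR. Results reported as fold change versus control (mean ± SEM, N = 3).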
For orientation: Real-time PCR tracks product formation cycle by cycle.

Experiment [9] deals with E3 ubiquitin-protein ligase Mdm2 (Homo sapiens, UniProt Q00987). As to the kind of experiment: Inhibition of MDM2 in human U87MG cells assessed as reduction in MDM2 interaction with p53 after 10 mins by quantitative sandwich immune-enzymatic assay. The class given is cell-based.
Chain of E3 ubiquitin-protein ligase Mdm2 (Q00987 whole entry): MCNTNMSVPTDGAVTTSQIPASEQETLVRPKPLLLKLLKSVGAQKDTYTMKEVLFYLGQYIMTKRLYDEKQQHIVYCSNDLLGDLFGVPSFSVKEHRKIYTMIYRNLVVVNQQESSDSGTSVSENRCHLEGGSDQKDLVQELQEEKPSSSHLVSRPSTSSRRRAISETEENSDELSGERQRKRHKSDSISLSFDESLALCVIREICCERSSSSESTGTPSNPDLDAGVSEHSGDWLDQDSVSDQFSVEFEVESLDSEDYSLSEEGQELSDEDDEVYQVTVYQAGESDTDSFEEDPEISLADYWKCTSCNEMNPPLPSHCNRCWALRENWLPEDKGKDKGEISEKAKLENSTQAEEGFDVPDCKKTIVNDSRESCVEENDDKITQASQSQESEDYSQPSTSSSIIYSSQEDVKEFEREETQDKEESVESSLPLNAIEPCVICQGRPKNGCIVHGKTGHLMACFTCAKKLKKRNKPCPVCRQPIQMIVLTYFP
In a further experiment the target is T2, Protein Mdm4 (Homo sapiens, UniProt O15151).
T2 sequence (O15151 whole entry): T1 sequence (whole entry)
As to the kind of experiment: Inhibition of MDM4 in human SH-SY5Y cells assessed as reduction in MDM4 interaction with p53 after 10 mins by quantitative sandwich immune-enzymatic assay. Type of experiment: cell-based.

The target of experiment [10] is T1, Protein Mdm4 (Homo sapiens). Kind of experiment: Inhibition of MDM4 in human SH-SY5Y cells assessed as accumulation of p53 at 1 uM after 24 hrs in presence of Nutlin-3 by Western blot analysis. The class given is cell-based. The method in brief: (§5)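 Cells treated 24 h with DMSO control or agents at 1 μM, alone or combined with 1 μM MDM2 inhibitor. Cells lysed in RIPA buffer and run on 8.5% SDS-PAGE. Blots probed overnight at 4 °C with anti-p53 (1:200), using GAPDH as loading control. Bands quantified by densitometry as percent OD versus control (mean ± SEM, N = 2).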

Experiment [11] shares this target. As to the kind of experiment: Inhibition of MDM4 in human SH-SY5Y cells assessed as increase in PUMA mRNA levels at 1 uM after 24 hrs in presence of Nutlin-3 by RT-qPCR analysis. The class given is cell-based. The gist of the method: as §4
For experiment [12] the target is unchanged. Kind of experiment: Inhibition of MDM4 in human SH-SY5Y cells assessed as increase in p21 mRNA levels at 1 uM after 24 hrs in presence of Nutlin-3 by RT-qPCR analysis. Type of experiment: cell-based. The method in brief:
as §4

Experiment [13] has the same target. As to the kind of experiment: Inhibition of MDM4 in human SH-SY5Y cells assessed as accumulation of p53 at 1 uM after 24 hrs by Western blot analysis. Type of experiment: cell-based. The method in brief:
as §5

The target is the same in experiment [14]. Kind of experiment: Inhibition of MDM4 in human SH-SY5Y cells assessed as increase in PUMA mRNA levels at 1 uM after 24 hrs by RT-qPCR analysis. Type of experiment: cell-based. The method in brief: as §4
Experiment [15] shares this target. As to the kind of experiment: Inhibition of MDM4 in human SH-SY5Y cells assessed as increase in p21 mRNA levels at 1 uM after 24 hrs by RT-qPCR analysis. Type of experiment: cell-based. The gist of the method: as §4
For experiment [16], the system named is SH-SY5Y. As to the kind of experiment: Antiproliferative activity against human SH-SY5Y cells at 1 uM after 24 hrs in presence of Nutlin-3 by MTS assay relative to control. The class given is functional. The gist of the method:
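Cells were exposed to compound for 24 h, alone or with 1 μM MDM2 inhibitor. Drug medium was then replaced with fresh medium, and cells grew for a further 3 days before the MTS read-out. Values are % of control (100%), mean ± SEM, N=3. For SH-SY5Y, IC50 came from a sigmoid dose-response fit.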

Experiment [17] deals with SH-SY5Y. As to the kind of experiment: Antiproliferative activity against human SH-SY5Y cells at 1 uM after 24 hrs in presence of […] by MTS assay relative to control. Type of experiment: functional. The gist of the method:
as §3

The IC50 is the concentration that gives 50% inhibition. The compound `O=C(CC(c1ccccc1)c1ccccc1)N[C@@H](Cc1ccc(OCCCNc2ccccn2)cc1)C(=O)O` came in with an IC50 in the experiment with SH-SY5Y [1] of 356 nM. Also, the result with SH-SY5Y [2] and with U-87 MG [3] was Active. Further, the Activity entry with U-87 MG [4] and with SH-SY5Y [5] was “Dose-dependent effect” throughout. Moreover, the viability at 1 µM in the experiment with SH-SY5Y [6] stood at 62.4%.

As for `CCOc1cc(/C=C2\C(=O)N(c3ccccc3)N=C2C)cc(Cl)c1OCC(=O)OC`, in the experiment with U-87 MG [7], the outcome was inactive. The inhibition result in experiment [8], in [10], in [11], in experiment [12] and in [13] was “Active” each time. For the same compound, the IC50 in experiment [9] is greater than 1000 nM; on Protein Mdm4, 847 nM. Further, the inhibition entry in [14] and in experiment [15] was “inactive” throughout. Further, the Activity in the experiment on SH-SY5Y [16] worked out at 47.1%.

As to `COc1ccc(C2=N[C@H](c3ccc(Cl)cc3)[C@H](c3ccc(Cl)cc3)N2C(=O)N2CCNC(=O)C2)c(OC(C)C)c1`, the outcome in the experiment on U-87 MG [7] was Active. Besides, the Activity in the experiment on SH-SY5Y [17] is 47.1%.
